Test system: MDA-MB-231 cells
Format: cell-based, human
Details: 1 h incubation
Method in brief: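 MDA-MB-231 cells incubated 1 h with fluorescent conjugates or linker-functionalised fluorescein, then analysed by fluorescence correlation spectroscopy in the cytoplasm. Probe hydrodynamic radii and cytoplasmic viscosity were first determined by FCS. Cytoplasmic diffusion coefficients came from autocorrelation curves and were compared with values predicted for free diffusion using a cytoplasm viscosity model.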

Substance: FAM-PEG
- FCS autocorrelation of fluorescence signal in cells: no autocorrelation of fluorescence signal was detected

— publication PMC8336483 (Chemical Science, 2021)
